# Bioassay records (PubChem)
# Hits are enriched below; roughly 2.3% of the tested compounds scored in any of these assays.
# SR-BI HDL uptake: blocks mouse SR-BI lipid uptake from DiI-HDL. Q61009. ldlA[mSR-BI] CHO cells, DiI-HDL uptake fluorescence, 3 h. inhibition, % at 12.5 µM. hit rate 0.96% among 320,000. AID 488896;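 active = mean replicate inhibition of at least 70% and a set share of replicates each scoring 70 or more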;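 also: 0% = median of neutral control wells and 100% = median of positive control wells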
# Target sequence (Q61009 whole entry, looked up): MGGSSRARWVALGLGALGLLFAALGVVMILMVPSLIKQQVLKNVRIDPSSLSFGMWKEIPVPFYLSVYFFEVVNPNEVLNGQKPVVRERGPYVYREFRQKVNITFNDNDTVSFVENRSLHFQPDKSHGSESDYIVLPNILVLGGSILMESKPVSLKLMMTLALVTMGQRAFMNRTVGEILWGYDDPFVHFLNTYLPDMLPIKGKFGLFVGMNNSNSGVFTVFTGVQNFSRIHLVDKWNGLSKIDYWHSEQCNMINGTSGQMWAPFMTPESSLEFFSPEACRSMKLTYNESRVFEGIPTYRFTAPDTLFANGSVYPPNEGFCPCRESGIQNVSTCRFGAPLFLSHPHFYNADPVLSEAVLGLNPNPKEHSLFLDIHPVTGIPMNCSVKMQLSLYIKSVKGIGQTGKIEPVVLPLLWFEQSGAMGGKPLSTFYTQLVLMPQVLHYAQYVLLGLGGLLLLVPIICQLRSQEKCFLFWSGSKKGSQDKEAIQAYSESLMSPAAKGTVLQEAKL
# CAL PDZ FP-1: inhibitors of human CAL PDZ peptide binding. Q9HD26. purified CAL PDZ, TMR-peptide fluorescence polarization, 1 h. inhibition, % at 24.9 µM. hit rate 0.92% among 300,000;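 active = mean inhibition of at least 30% with at least half of replicates also reaching 30%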;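 also: 0% = DMSO neutral control and 100% = excess unlabeled competitor peptide PRC23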
# CAL PDZ FP-2: inhibitors of human CAL PDZ peptide binding. Q9HD26. purified CAL PDZ, TMR-peptide fluorescence polarization, 1 h. inhibition, % at 20 µM. hit rate 0.02% among 330,000. AID 504414;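 active = highest replicate inhibition of at least 40%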;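 also: plate controls were DMSO neutral control wells for no effect and unlabeled competitor peptide control wells for full effect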
#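 Read-out basis: mP drop reported as inhibition | Assay system: Tagged CAL PDZ protein CerCALP, purified | Benchmarks: Unlabelled peptide for full inhibition, DMSO wells as neutral | Schedule: 1 h incubation at room temperature before polarization reading | Buffer or medium: Sodium phosphate/NaCl buffer pH 7.4 with TCEP, IgG, Thesit | Doses: Single point, 20 µM | Measured by: Fluorescence polarization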
# ATG4B inh: inhibitors of human ATG4B cysteine protease | hit rate 0.51% among 340,000 | Q9Y4P1 | ATG4B cleavage of LC3-PLA2, NBD-HPC fluorescence, 1 h | inhibition, % at 8.33 µM; in the data active = inhibition above about 40%
# SR-BI uptake up: enhances SR-BI lipid uptake from DiI-HDL. CHO ldlA[mSR-BI] cells, DiI-HDL uptake fluorescence, 3 h; 100 = double the neutral-control signal. activation, % at 12.5 µM. hit rate 0.096% among 320,000;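 active = mean replicate activation of at least 60% and every replicate at or above 60%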;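 also: 0% = median plate neutral-control signal and 100% = twice that signal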
#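 Material: SR-BI-overexpressing, LDLR-lacking CHO cells; schedule: compound exposure 3 h, 37 °C; reagent: DiI-labelled HDL at 10 µg/mL final; technique: bottom-read fluorescence, 550/595 nm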
# ATG4B confirm: ATG4B (human) inhibition, single-dose confirmed; shares compounds with ATG4B inh; ATG4B protease fluorescent substrate cleavage assay; inhibition, % at 8.33 µM; hit rate 92% among 320; AID 504757; in the data active = inhibition above about 39%
# PLA2 counter: inhibits human PLA2, flagging false ATG4B inhibitors. inhibition, % at 8.33 µM. shares compounds with ATG4B inh. purified PLA2, NBD-C6-HPC fluorescence, 45 min. hit rate 66% among 1,600; in the data active = inhibition above about 50%
# Target sequence (P04054 whole entry, looked up): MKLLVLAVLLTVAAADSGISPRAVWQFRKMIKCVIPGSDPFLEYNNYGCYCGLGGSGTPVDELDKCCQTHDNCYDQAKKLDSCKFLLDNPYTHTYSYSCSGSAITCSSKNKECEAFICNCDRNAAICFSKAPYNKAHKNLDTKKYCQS
# * marks the source's active call; other numbers are inactive results; nt = no result shown.
SMILES,SR-BI HDL uptake,CAL PDZ FP-1,CAL PDZ FP-2,ATG4B inh,SR-BI uptake up,PLA2 counter,others
COC(=O)c1ccc(C(=O)N2CCCC(Nc3ccc(C(C)C)cc3)C2)nc1 (configuration not stated),0,-8,0,42*,0,42,ATG4B confirm=78*
N#Cc1c(N)[nH]c2ccc(Sc3ccccc3)cc12,-14,2,0,41*,14,40,ATG4B confirm=68*
Cc1ccc(/C=N/Nc2cc(C)nc(NCc3ccccc3)n2)cc1,9,-5,-1,64*,-9,77*,
CCOC(=O)c1cc2c(c(CCO)n1)[C@@H](CCO)N(S(=O)(=O)C(C)(C)C)C2,18,-5,-3,-2,-18,nt,
CC(=O)Nc1nc(-c2ccc3c(c2)CC(C)N3C(=O)C2CC2)c(C)s1 (configuration not stated),nt,-3,-4,-5,nt,nt,
OCC1(Cc2ccc(Cl)cc2)CCN(Cc2ccc3nsnc3c2)CC1,10,-6,-1,8,-10,nt,
CCCCn1c(N)c(N(CCOC)C(=O)c2cnccn2)c(=O)[nH]c1=O,3,0,0,-4,-3,nt,
c1ccc(CC2CCN(c3nnnn3-c3ccccc3)CC2)cc1,23,-3,nt,-1,-23,nt,
O=C(CNc1ccc2ccccc2c1)N/N=C/c1ccc(C(=O)O)cc1,-18,-3,-2,1,18,nt,
Cc1cc(N/N=C/c2ccc(Cl)cc2Cl)nc(NCc2ccccc2)n1,15,0,-1,85*,-15,88*,
O=C1NC(=Nc2ccccc2)S/C1=C\c1cccn1-c1ccccc1,19,-1,0,68*,-19,59*,
CCOc1cc(CNc2ccccc2)cc(Br)c1OCC(=O)NC(C)(C)C,-5,-2,-3,-6,5,nt,
Cc1nn(Cc2c(F)c(F)c(F)c(F)c2F)c(C)c1NC(=O)c1ccc(COc2ccc(Cl)cc2Cl)o1,33,-2,-2,88*,-33,85*,
Cc1c(C(=O)Nc2ccc(-c3nnc4n3CCCCC4)cc2)oc2c1ccc1ccccc12,49,-6,-5,45*,-49,60*,
O=C(Nc1nc(-c2ccccc2)cs1)NC1CCCCC1,21,0,-1,58*,-21,66*,
CCc1ccccc1N(CC)C(=O)C1CCN(c2ncnc3c2nc2n3CCCCC2)CC1,23,-1,-2,53*,-23,66*,
Cc1cc(/C(N)=N/OC(=O)Nc2ccc(Cl)cc2)no1,-12,nt,-2,0,12,nt,
CC(C)N1CCOC1c1ccccc1 (configuration not stated),-13,-4,-1,0,13,nt,
CCc1cc(=O)oc2c(C)c(OCC(=O)NCCCN3CCCC3=O)ccc12,-8,10,-2,3,8,nt,
COc1ccc(OC)c2[nH]c(=O)c(CCNC(=O)c3ccc(S(=O)(=O)N4CCCC4)cc3)cc12,34,-4,1,-10,-34,nt,
COc1ccc(C)cc1S(=O)(=O)N(CC(=O)Nc1cccc([N+](=O)[O-])c1)c1ccc(C)c(C)c1,57,3,0,88*,-57,90*,
COc1cc(/C=N/n2c(C3CCCCC3)n[nH]c2=S)ccc1O,10,-2,-1,-14,-10,nt,
CC1(C)O[C@@H]2[C@H](O1)[C@@H](COS(=O)(=O)O)O[C@H]2n1cc(Br)c(=O)[nH]c1=O,-28,-2,-8,-3,28,nt,
COc1ccc(-c2cc(=Nc3ccc(C(=O)O)cc3)c3cc(C)ccc3o2)cc1,13,-1,-4,41*,-13,54*,
Cc1ccc(-c2nc(-c3ccc(Cl)cc3)sc2CC(=O)O)c(C)c1,-18,4,-2,4,18,nt,
SMILES,SR-BI HDL uptake,CAL PDZ FP-1,CAL PDZ FP-2,ATG4B inh,SR-BI uptake up,PLA2 counter,others
Oc1ccc(C2C(c3ccccc3)=NN=C(c3ccccc3F)N2O)c(O)c1 (configuration not stated),8,1,-3,63*,-8,84*,
C/C(=N\NC(=O)c1ccc(CN2CCOCC2)cc1)c1cccc([N+](=O)[O-])c1,37,-3,-3,-7,-37,nt,
CC1(C)Cc2c(cnn2-c2ccccc2)C(NC(=O)CCN2CCCC2=O)C1 (configuration not stated),-5,4,-2,12,5,nt,
CC(=O)Nc1ccc(NC(=O)C(C)OC(=O)CCCN2C(=O)c3cccc4cccc(c34)C2=O)cc1 (configuration not stated),5,4,-1,5,-5,nt,
Cc1ccc(C(=O)N(C)Cc2nc3ccccc3c(=O)[nH]2)cc1NC(=O)c1ccco1,7,-1,-1,1,-7,nt,
O=C(O)c1cc(NN=C2c3ccccc3-c3ccccc32)ccc1Cl,-16,-4,1,45*,16,39,ATG4B confirm=62*
O=C(Nc1c(C(=O)O)oc2ccc(Br)cc12)c1ccccc1,-3,-14,-3,48*,3,57*,
C=CC#CC[N+]1(CC#Cc2ccccc2)CCOCC1,-13,0,-1,70*,13,-3,ATG4B confirm=46*
CC(=O)N/N=C(/c1ccccc1)C(O)c1ccccc1 (configuration not stated),12,0,1,9,-12,nt,
Cc1cc(Nc2ccc(Cl)cc2)nc(NCc2ccccc2)n1,-21,-3,-1,44*,21,38,ATG4B confirm=69*
C=CCC[C@@H](Cc1ccc(F)cc1)C(=O)OC[C@@H](NC(=O)[C@H](CC=C)CC(=O)N(CCO)Cc1ccccc1)c1ccccc1,20,1,-2,53*,-20,76*,
COC(=O)c1sc2nc(C)nc(SCC(=O)N3CCC(C(=O)O)CC3)c2c1C,0,-4,-5,-10,0,nt,
Cc1noc(C)c1CSc1nc2ccccc2c(=O)n1-c1ccc(Cl)cc1,12,nt,-2,71*,-12,70*,
CC(=O)N1c2c(cc(Br)cc2S(=O)(=O)N2CCN(c3ccccc3F)CC2)CC1C (configuration not stated),nt,-3,0,55*,nt,67*,
COc1ccc(C(=O)NNC(=O)c2ccc3ccccc3c2)cc1,12,-5,1,-15,-12,nt,
COc1ccc(/C=C/C(=O)NCC(=O)N/N=C/c2cccs2)cc1,41,-2,-1,2,-41,nt,
Cc1ccc(CNC(=O)CCCc2cn(C)c3ccccc23)cc1,-14,-3,0,11,14,nt,
O=C(O)CCN(Cc1ccccc1)S(=O)(=O)c1ccc(Cl)cc1F,-27,-1,0,1,27,nt,
CC(C)c1nc(N2CCN(C(=O)c3ccco3)CC2)c2c3c(sc2n1)CCCC3,24,-1,0,92*,-24,90*,
CCOC(=O)c1ccc(NC(=S)NCc2ccc(F)cc2)cc1,2,-5,-1,44*,-2,56*,
O=C(CSc1nnc(CCc2ccccc2)n1-c1ccc(Cl)cc1)c1ccccc1,-1,-5,-3,58*,1,61*,
COC(=O)c1ccc(CSc2nc3c(c(=O)n2-c2ccc(Br)cc2)SCC3)o1,-3,2,-1,65*,3,73*,
Cc1sc2nc(C(C)C)nc(SCC(=O)N3CCN(C(=O)c4ccco4)CC3)c2c1C,10,-9,-2,47*,-10,57*,
